Results from ChEMBL document CHEMBL4732101, “Novel quinolone-based potent and selective HDAC6 inhibitors: Synthesis, molecular modeling studies and biological investigation” (Eur J Med Chem, 2021).
Active and inactive are the calls of the source. The rule behind the calls is not given here.

Columns and labels:
HCT-116 [1] = experiment: Cytotoxicity against human HCT-116 cells assessed as reduction in cell viability measured after 24 hrs by MTT assay; format: functional, cell-based; conditions: HCT-116, 24 h
Method in brief: (§1)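 HCT-116 cells grown in DMEM with 10% FBS, 2 mM L-glutamine and antibiotics. 2.5×10^4 cells/well treated in triplicate at 50, 25, 10, 5 and 1 µM for 12, 24 or 48 h. Then MTT 0.5 mg/ml for 3 h, supernatant removed, formazan dissolved in isopropanol, absorbance read at 570 nm. IC50 derived from the concentration series.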

HCT-116 [2] = experiment: Cytotoxicity against human HCT-116 cells assessed as reduction in cell viability measured after 48 hrs by MTT assay; format: functional, cell-based; conditions: HCT-116, 48 h; method in brief: as §1
NIH3T3 = experiment: Cytotoxicity against mouse NIH/3T3 cells assessed as reduction in cell viability after 24 hrs by neutral red uptake assay; format: cell-based; conditions: NIH3T3, 24 h
Method in brief: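 NIH3T3 fibroblasts seeded at 5 x 10^4 per well and cultured 24 h at 37 °C, 5% CO2. DMSO-solubilized samples added at 8 to 160 µM for 24 h; medium as negative control. Neutral Red medium applied 3 h, dye desorbed in acetic acid/ethanol, absorbance read at 540 nm. Three experiments, six replicates per concentration; viability normalized to % control.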

U-937 = experiment: Cytotoxicity against human U-937 cells assessed as reduction in cell proliferation at 50 uM measured after 48 hrs by MTT assay relative to control; format: functional; parameters: scale not given: the % may be the effect or the level left
Method in brief: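 U937 cells grown in RPMI-1640 with 10% FBS, 2 mM L-glutamine and penicillin-streptomycin. 2.5×10^4 cells/well treated in triplicate at 50, 25, 10, 5 and 1 µM for 12, 24 or 48 h. MTT 0.5 mg/ml added for 3 h, plate centrifuged 5 min at 1200 rpm, crystals dissolved in isopropanol, A570 read. IC50 derived from the concentration series.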

[3] = molecular target: T1, Protein deacetylase HDAC6 (Homo sapiens) (UniProt Q9UBN7); experiment: Inhibition of HDAC6 in human U-937 cells assessed as increase in alpha-tubulin acetylation at 10 uM measured after 12 to 24 hrs by Western blot analysis relative to control; format: cell-based; conditions: time 12-24 hrs
T1 sequence (whole entry): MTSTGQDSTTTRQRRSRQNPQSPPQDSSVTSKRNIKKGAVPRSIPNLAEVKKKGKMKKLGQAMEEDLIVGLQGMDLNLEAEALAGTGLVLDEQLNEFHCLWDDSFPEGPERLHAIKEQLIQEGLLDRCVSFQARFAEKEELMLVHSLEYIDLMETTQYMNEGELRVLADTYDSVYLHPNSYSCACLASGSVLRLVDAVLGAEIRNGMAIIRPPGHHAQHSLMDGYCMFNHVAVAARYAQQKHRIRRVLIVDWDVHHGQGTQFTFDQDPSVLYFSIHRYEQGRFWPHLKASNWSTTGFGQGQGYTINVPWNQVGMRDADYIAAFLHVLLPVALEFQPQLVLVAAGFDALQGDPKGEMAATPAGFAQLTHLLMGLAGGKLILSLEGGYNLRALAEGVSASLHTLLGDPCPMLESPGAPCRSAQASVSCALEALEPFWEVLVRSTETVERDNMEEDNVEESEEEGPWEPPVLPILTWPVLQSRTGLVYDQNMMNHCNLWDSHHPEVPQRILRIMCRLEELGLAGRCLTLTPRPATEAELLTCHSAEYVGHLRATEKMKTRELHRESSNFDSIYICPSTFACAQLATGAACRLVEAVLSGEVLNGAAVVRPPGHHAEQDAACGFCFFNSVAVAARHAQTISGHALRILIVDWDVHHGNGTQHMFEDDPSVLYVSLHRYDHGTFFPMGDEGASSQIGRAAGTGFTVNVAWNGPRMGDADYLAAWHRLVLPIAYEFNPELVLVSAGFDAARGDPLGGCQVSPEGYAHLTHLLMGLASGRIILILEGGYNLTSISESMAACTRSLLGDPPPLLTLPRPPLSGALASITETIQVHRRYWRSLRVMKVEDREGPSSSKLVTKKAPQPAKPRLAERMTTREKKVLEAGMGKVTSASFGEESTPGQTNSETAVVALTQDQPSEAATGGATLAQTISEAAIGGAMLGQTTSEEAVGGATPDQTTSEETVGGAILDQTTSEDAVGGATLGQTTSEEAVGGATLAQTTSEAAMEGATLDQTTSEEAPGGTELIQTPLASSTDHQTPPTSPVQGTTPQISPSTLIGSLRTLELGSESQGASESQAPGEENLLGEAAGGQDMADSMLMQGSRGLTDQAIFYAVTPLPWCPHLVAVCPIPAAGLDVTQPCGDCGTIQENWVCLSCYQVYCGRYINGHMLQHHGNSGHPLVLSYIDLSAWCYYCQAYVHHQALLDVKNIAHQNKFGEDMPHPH
Method in brief: (§2)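 HCT-116 or U937 cells treated at 10 µM for 12 and 24 h. […] Western blot used 40 µg total protein or 5 µg acid-extracted histone. Blots probed for cleaved PARP, acetylated tubulin, H3K9/14ac and Hsp90(AcLys294), normalized to GAPDH or H4. Compared with control cells by one-way ANOVA and Dunnett's test.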

[4] = molecular target: T1, Protein deacetylase HDAC6 (Homo sapiens); experiment: Inhibition of HDAC6 in human U-937 cells assessed as increase in Hsp90(AcLys294) acetylation at 10 uM measured after 12 to 24 hrs by Western blot analysis; format: cell-based; conditions: time 12-24 hrs; method in brief: as §2
[5] = Stability of compound in pH 3 buffer assessed as parent compound remaining at 250 uM measured after 24 hrs by HPLC/UV/DAD method; format: physicochemical; conditions: read-out: Stabilty
Method in brief: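 10 mM DMSO stock diluted to 250 µM (2.5% DMSO) in 50 mM acetic acid, pH 3.0, and shaken 24 h at 25 °C. For solubility, samples filtered, diluted 1:2, quantified by HPLC-UV at 254 nm against a standard. For stability, percent remaining taken as the 24 h peak area over the T0 peak area. Triplicate analyses averaged.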

[6] = Mutagenicity in Salmonella typhimurium TA100 at 5 to 230 uM measured after 90 mins in presence of rat liver S9 fraction by Ames test; format: toxicity, subcellular; conditions: salmonella enterica subsp. enterica serovar typhimurium, s9, 1.5 h, dose 5-230 µM
[7] = Mutagenicity in Salmonella typhimurium TA98 at 5 to 230 uM measured after 90 mins in absence of rat liver S9 fraction by Ames test; format: toxicity; conditions: salmonella enterica subsp. enterica serovar typhimurium, 1.5 h, dose 5-230 µM
[8] = Cytotoxicity against human PBMC cells assessed as reduction in cell viability at 90 uM measured after 24 to 48 hrs by GUAVA easyCyte cytometric method; format: cell-based; conditions: time 24-48 hrs
Method in brief: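 PBMCs seeded at 1.5 x10^6/mL in complete medium and exposed to 15, 45 or 90 µM test compound, or DMSO vehicle, for 24 h and 48 h. Percentage of viable cells determined by flow cytometry with ViaCount reagent.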

CCN(CC)Cc1ccc(Cn2c(=O)c(OCc3ccc(C(=O)NO)cc3)c(-c3cccnc3)c3ccccc32)cc1
IC50 (HCT-116 [1]): 25.7 µM | IC50 (HCT-116 [2]): 8.4 µM | IC50 (NIH3T3): 90 µM | Activity (U-937): 60% | fold change (FC) [3]: > 9 | inhibition [4]: inactive | remaining at 24 h, 250 µM [5]: > 95% | Activity [6]: Non-Toxic | Activity [7]: Non-Toxic | Activity [8]: Toxic
